ChEMBL document CHEMBL1811853, “Design and evaluation of 3-aminopyrazolopyridinone kinase inhibitors inspired by the natural product indirubin” (Bioorg Med Chem, 2011)
Converted amounts (≈) assume the structure as drawn.

Key:
[1] = Aqueous solubility of the compound by HPLC analysis; assay type: physicochemical; details: water
In short: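 Solubility determined by HPLC measurement of the concentration in saturated aqueous solutions of the compounds.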

[2] = biological target: MAP kinase-activated protein kinase 2 (Homo sapiens, UniProt P49137); experiment: Inhibition of MAPKAPK2 at 30 uM by microfluidic mobility shift assay
In short: (§1)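 Single-concentration screen, singlicate, 30 uM final (diluted from 1 mM DMSO solutions), fluorescently tagged peptide substrate appropriate to each kinase, ATP at apparent Km for each protein. Phosphorylated and unphosphorylated peptides separated electrophoretically; conversion is the phosphorylated peak area over the sum of both peaks. No-inhibitor and no-ATP controls; H89 reference on each plate.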

[3] = biological target: T1, Aurora kinase A (Homo sapiens) (UniProt O14965); experiment: Inhibition of AurA at 30 uM by microfluidic mobility shift assay; in short: as §1
T1 sequence (whole entry): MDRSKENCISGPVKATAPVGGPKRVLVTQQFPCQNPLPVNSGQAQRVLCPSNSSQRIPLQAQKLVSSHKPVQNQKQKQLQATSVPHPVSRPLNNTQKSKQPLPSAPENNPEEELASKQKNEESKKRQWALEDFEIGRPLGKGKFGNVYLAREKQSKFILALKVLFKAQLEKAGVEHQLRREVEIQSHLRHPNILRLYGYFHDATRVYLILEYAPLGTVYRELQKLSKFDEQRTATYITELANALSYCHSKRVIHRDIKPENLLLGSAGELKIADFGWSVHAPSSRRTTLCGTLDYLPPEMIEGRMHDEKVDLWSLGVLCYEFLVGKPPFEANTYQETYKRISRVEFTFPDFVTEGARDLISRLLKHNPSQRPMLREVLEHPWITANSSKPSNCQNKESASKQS

[4] = biological target: T2, Protein kinase C zeta type (Homo sapiens) (UniProt Q05513); experiment: Inhibition of PKCz at 30 uM by microfluidic mobility shift assay; in short: as §1
T2 sequence (whole entry): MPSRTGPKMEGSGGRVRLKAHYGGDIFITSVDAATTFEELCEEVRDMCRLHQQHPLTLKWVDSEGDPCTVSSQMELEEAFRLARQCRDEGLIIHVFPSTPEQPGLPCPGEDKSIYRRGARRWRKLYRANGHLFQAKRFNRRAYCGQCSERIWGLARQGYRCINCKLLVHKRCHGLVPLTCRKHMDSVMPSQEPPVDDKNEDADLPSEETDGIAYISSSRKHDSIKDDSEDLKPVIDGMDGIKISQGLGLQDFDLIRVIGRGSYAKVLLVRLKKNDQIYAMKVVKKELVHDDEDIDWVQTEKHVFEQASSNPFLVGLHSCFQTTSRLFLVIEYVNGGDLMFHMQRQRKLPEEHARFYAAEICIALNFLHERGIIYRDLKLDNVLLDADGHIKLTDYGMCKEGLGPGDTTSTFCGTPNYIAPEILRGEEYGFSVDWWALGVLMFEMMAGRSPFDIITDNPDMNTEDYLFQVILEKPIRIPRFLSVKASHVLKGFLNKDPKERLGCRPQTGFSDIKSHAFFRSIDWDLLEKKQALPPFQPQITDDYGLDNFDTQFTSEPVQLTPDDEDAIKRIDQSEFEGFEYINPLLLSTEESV

[5] = biological target: Ribosomal protein S6 kinase alpha-1 (Homo sapiens) (UniProt Q15418); experiment: Inhibition of RSK1 at 30 uM by microfluidic mobility shift assay; in short: as §1
[6] = biological target: T3, MAP kinase-activated protein kinase 5 (Homo sapiens) (UniProt Q8IW41); experiment: Inhibition of PRAK1 at 30 uM by microfluidic mobility shift assay; in short: as §1
T3 sequence (whole entry): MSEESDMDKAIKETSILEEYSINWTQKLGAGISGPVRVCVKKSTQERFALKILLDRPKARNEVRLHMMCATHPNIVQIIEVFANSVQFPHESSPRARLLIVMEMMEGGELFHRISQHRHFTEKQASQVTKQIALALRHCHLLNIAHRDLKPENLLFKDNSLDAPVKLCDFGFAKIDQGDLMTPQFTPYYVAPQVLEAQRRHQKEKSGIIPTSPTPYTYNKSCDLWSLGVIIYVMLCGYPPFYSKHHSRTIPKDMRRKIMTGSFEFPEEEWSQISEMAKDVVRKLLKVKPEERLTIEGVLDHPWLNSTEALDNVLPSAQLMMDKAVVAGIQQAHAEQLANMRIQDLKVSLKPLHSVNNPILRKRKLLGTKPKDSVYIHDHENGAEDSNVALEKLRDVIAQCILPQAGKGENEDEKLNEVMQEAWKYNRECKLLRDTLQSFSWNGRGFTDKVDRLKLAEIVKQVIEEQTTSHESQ

[7] = biological target: Mitogen-activated protein kinase 3 (Homo sapiens) (UniProt P27361); experiment: Inhibition of ERK1 at 30 uM by microfluidic mobility shift assay; in short: as §1
[8] = biological target: T4, Serine/threonine-protein kinase D2 (Homo sapiens) (UniProt Q9BZL6); experiment: Inhibition of PKD2 at 30 uM by microfluidic mobility shift assay; in short: as §1
T4 sequence (whole entry): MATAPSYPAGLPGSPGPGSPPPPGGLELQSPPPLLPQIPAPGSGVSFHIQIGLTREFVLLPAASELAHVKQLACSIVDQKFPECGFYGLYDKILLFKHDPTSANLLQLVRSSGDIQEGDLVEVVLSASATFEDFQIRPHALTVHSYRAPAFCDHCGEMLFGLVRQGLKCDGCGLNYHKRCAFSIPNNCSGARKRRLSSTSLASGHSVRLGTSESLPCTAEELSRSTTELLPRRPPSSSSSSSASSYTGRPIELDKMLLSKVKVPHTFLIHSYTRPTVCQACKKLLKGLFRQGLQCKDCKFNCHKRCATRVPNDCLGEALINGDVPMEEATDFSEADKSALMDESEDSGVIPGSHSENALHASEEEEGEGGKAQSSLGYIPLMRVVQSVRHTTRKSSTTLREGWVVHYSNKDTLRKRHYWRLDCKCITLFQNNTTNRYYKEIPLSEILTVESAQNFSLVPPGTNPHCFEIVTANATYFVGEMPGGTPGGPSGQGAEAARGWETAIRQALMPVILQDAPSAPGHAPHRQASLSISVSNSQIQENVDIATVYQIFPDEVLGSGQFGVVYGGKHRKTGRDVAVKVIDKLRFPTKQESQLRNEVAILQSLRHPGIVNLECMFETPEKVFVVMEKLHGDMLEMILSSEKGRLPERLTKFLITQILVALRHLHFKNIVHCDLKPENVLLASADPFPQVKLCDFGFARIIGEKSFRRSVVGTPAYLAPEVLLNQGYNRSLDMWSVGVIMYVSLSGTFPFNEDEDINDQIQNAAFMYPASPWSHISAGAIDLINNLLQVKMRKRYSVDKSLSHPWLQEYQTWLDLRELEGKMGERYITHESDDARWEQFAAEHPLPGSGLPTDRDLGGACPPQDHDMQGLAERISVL

[9] = biological target: Tyrosine-protein kinase ABL1 (Homo sapiens, UniProt P00519); experiment: Inhibition of ABL at 30 uM by microfluidic mobility shift assay; in short: as §1
Chain of Tyrosine-protein kinase ABL1 (P00519 whole entry): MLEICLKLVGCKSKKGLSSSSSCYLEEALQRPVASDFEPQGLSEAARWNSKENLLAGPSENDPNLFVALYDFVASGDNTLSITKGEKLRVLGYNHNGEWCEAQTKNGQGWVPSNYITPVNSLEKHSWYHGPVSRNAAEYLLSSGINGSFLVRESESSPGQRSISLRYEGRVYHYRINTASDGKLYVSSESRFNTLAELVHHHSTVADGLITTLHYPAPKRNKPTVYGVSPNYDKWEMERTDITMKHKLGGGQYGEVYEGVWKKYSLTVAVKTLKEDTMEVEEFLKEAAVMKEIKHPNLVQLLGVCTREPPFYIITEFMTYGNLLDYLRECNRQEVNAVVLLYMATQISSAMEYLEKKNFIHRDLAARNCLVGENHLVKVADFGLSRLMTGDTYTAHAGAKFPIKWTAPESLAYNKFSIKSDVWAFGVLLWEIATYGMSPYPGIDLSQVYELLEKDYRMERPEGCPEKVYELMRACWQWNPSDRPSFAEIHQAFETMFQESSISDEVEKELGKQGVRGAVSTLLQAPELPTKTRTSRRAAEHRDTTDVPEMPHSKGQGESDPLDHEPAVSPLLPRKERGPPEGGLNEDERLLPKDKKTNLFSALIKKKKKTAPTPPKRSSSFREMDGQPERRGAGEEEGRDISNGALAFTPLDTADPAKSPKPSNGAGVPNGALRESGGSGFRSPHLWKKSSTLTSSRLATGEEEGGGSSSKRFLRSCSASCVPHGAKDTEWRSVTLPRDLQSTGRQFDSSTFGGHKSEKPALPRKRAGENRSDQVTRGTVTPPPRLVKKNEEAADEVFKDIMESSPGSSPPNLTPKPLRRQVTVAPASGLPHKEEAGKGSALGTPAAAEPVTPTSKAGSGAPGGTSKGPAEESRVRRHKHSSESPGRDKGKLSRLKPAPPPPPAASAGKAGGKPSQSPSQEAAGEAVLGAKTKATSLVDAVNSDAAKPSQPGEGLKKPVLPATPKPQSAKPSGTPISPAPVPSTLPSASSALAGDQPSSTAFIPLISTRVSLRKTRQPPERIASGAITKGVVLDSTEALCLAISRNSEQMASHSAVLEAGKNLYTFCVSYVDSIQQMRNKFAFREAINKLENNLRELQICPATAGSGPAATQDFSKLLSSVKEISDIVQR

[10] = biological target: Tyrosine-protein kinase Fyn (Homo sapiens, UniProt P06241); experiment: Inhibition of FYN at 30 uM by microfluidic mobility shift assay; in short: as §1
[11] = biological target: Tyrosine-protein kinase Lyn (Homo sapiens, UniProt P07948); experiment: Inhibition of LYN at 30 uM by microfluidic mobility shift assay; in short: as §1
Chain of Tyrosine-protein kinase Lyn (P07948 2-512 limits assumed): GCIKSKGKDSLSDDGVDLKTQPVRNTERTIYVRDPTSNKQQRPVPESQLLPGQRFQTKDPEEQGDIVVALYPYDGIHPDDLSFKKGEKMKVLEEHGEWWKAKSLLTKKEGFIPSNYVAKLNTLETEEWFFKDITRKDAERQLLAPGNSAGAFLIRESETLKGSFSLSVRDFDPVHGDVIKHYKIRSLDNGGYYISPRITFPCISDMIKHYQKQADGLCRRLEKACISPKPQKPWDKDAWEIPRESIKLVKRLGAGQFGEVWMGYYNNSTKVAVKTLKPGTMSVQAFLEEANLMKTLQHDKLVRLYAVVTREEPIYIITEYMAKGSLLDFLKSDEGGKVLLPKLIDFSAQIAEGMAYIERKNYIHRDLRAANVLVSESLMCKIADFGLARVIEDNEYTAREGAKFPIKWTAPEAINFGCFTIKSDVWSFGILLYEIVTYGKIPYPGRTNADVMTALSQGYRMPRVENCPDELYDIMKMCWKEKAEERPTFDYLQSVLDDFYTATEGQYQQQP

[12] = biological target: Serine/threonine-protein kinase Chk2 (Homo sapiens, UniProt O96017); experiment: Inhibition of CHK2 at 30 uM by microfluidic mobility shift assay; in short: as §1
Chain of Serine/threonine-protein kinase Chk2 (O96017 whole entry): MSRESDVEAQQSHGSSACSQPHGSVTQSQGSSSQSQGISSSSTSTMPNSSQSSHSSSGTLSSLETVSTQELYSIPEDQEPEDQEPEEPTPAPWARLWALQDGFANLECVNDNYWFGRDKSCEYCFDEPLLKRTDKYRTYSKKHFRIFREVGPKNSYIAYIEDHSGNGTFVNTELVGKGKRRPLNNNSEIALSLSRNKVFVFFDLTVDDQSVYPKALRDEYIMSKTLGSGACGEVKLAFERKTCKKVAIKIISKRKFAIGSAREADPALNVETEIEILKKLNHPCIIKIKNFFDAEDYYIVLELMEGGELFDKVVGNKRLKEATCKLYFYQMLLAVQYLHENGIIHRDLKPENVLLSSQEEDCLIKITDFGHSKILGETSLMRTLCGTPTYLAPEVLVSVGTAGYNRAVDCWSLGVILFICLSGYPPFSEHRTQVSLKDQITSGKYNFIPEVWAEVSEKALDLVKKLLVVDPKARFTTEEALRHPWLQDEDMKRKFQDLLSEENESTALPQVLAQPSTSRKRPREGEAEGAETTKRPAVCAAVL

[13] = biological target: Tyrosine-protein kinase Lck (Homo sapiens, UniProt P06239); experiment: Inhibition of LCK at 30 uM by microfluidic mobility shift assay; in short: as §1
[14] = biological target: Proto-oncogene tyrosine-protein kinase Src (Homo sapiens, UniProt P12931); experiment: Inhibition of SRC at 30 uM by microfluidic mobility shift assay; in short: as §1
[15] = biological target: Glycogen synthase kinase-3 beta (Homo sapiens) (UniProt P49841); experiment: Inhibition of GSK3B at 30 uM by microfluidic mobility shift assay; in short: as §1
Chain of Glycogen synthase kinase-3 beta (Homo sapiens) (P49841 whole entry, looked up): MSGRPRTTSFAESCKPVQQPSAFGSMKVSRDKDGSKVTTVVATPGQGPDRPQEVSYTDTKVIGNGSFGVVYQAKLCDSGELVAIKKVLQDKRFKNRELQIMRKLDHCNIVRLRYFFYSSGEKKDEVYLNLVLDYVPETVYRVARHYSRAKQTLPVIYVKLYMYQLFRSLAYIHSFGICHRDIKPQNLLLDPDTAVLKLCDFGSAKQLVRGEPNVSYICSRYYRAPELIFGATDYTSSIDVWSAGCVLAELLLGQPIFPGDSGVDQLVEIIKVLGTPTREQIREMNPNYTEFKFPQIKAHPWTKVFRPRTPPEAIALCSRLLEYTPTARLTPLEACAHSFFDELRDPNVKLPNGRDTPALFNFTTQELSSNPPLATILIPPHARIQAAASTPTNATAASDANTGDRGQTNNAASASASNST

[16] = biological target: Mitogen-activated protein kinase 1 (Homo sapiens) (UniProt P28482); experiment: Inhibition of ERK2 at 30 uM by microfluidic mobility shift assay; in short: as §1
Chain of Mitogen-activated protein kinase 1 (Homo sapiens) (P28482 whole entry): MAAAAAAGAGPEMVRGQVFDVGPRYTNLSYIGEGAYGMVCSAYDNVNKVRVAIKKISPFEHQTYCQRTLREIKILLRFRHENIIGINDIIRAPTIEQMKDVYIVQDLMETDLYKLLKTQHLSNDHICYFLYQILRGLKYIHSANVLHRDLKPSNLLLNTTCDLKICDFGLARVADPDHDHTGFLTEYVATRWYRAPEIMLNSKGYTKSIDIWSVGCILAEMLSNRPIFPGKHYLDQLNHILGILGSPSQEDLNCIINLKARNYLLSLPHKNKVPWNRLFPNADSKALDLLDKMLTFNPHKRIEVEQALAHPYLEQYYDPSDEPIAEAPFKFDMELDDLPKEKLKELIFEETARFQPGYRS

[17] = biological target: RAC-beta serine/threonine-protein kinase (Homo sapiens) (UniProt P31751); experiment: Inhibition of AKT2 at 30 uM by microfluidic mobility shift assay; in short: as §1
[18] = biological target: Insulin receptor (Homo sapiens) (UniProt P06213); experiment: Inhibition of INSR at 30 uM by microfluidic mobility shift assay; in short: as §1
Chain of Insulin receptor (Homo sapiens) (P06213 28-758 limits assumed): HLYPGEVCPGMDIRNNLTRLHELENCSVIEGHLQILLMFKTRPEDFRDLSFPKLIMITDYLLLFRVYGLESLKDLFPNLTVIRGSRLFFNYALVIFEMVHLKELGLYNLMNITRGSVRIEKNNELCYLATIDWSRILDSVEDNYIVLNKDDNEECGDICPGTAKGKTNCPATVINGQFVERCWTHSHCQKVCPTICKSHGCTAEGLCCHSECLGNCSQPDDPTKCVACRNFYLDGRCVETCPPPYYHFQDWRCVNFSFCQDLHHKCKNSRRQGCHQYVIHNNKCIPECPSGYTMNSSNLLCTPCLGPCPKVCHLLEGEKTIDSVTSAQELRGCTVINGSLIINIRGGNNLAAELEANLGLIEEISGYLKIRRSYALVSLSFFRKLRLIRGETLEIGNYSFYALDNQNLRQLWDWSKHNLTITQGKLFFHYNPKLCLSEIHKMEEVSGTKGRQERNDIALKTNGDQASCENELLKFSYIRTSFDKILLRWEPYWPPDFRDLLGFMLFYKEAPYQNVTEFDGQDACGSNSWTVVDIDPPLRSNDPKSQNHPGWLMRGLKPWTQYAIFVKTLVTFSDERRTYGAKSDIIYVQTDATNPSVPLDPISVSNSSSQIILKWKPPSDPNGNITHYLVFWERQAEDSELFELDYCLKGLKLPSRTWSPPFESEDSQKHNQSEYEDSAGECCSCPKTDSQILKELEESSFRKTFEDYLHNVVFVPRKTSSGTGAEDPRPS
Chain of Insulin receptor (Homo sapiens) (P06213 763-1382 limits assumed): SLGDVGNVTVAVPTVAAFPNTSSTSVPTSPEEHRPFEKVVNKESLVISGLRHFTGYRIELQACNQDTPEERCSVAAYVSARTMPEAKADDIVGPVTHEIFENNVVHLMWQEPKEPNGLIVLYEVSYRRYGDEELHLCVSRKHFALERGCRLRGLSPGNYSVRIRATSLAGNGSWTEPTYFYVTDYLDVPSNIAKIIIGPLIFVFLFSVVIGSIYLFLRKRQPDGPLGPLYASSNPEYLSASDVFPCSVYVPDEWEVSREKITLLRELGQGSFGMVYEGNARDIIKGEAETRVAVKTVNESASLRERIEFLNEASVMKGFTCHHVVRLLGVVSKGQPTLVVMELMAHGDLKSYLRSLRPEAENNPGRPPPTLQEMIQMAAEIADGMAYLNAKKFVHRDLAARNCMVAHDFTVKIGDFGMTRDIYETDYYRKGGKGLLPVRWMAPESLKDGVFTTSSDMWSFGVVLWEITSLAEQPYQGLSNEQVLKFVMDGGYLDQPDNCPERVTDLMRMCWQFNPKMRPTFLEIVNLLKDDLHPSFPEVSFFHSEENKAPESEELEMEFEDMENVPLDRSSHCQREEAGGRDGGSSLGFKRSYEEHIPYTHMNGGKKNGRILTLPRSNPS

[19] = biological target: Mitogen-activated protein kinase 14 (Homo sapiens, UniProt Q16539); experiment: Inhibition of p38alpha at 30 uM by microfluidic mobility shift assay; in short: as §1
Chain of Mitogen-activated protein kinase 14 (Q16539 whole entry): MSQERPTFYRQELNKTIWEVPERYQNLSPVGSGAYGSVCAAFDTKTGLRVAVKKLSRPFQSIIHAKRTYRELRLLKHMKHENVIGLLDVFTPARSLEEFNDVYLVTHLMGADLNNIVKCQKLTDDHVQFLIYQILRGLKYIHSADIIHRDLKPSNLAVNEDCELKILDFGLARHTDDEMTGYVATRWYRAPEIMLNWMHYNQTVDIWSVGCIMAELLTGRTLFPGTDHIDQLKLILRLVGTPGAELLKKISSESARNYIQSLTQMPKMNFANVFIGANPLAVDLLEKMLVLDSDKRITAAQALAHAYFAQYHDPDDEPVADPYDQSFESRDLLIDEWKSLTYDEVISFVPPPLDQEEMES

[20] = biological target: RAC-alpha serine/threonine-protein kinase (Homo sapiens) (UniProt P31749); experiment: Inhibition of AKT1 at 30 uM by microfluidic mobility shift assay; in short: as §1
[21] = biological target: Ribosomal protein S6 kinase alpha-5 (Homo sapiens) (UniProt O75582); experiment: Inhibition of MSK1 at 30 uM by microfluidic mobility shift assay; in short: as §1
[22] = biological target: T5, Serine/threonine-protein kinase Chk1 (Homo sapiens) (UniProt O14757); experiment: Inhibition of CHK1 at 30 uM by microfluidic mobility shift assay; in short: as §1
T5 sequence (whole entry): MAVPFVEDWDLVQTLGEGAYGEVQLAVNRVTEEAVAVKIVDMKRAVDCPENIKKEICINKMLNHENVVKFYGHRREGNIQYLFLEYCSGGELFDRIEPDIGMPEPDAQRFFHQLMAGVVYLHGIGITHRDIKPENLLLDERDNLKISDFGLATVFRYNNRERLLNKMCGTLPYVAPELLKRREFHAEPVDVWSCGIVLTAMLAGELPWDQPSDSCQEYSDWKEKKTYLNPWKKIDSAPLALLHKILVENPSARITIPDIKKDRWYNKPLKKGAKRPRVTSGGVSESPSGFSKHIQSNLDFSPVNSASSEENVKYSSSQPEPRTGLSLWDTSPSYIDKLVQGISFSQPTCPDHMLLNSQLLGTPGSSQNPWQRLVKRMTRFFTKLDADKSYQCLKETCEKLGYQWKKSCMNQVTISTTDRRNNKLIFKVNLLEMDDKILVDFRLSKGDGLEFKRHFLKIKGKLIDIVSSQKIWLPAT

[23] = Inhibition of PKA at 30 uM by microfluidic mobility shift assay; in short: as §1

SMILES	solubility [1]	inhibition [2]	inhibition [3]	inhibition [5]	inhibition [6]	inhibition [7]	inhibition [8]	inhibition [9]	inhibition [10]	inhibition [11]	inhibition [12]	inhibition [13]	inhibition [14]	inhibition [15]	inhibition [16]	inhibition [17]	inhibition [18]	inhibition [19]	inhibition [20]	inhibition [21]	also measured
Cc1[nH]c(=O)c2c(N)n(-c3ccccc3)nc2c1-c1ccccc1	7 µg/mL (≈ 22.1 µM)	9%	4%	-2%	6%	14%	-3%	42%	62%	71%	-1%	73%	71%	16%	8%	4%	10%	78%	-8%	2%	inhibition [4]: 26%
Cc1cc2nn(-c3ccccc3)c(N)c2c(=O)[nH]1	69 µg/mL (≈ 287 µM)	-4%	6%	–	5%	7%	-1%	20%	22%	9%	-4%	24%	26%	9%	7%	1%	4%	26%	5%	4%	inhibition [22]: -9%; inhibition [23]: -8%
Cn1nc(N)c2cnc(-c3ccccc3)cc21	259 µg/mL (≈ 1150 µM)	7%	33%	2%	5%	9%	5%	10%	8%	7%	5%	11%	7%	17%	4%	6%	9%	0%	4%	4%	inhibition [22]: 1%; inhibition [23]: 1%
